Data set [1] relates to Primary neuron. The data set can be described thus: Positive allosteric modulation of AMPA receptor in rat embryonic cortex primary neuronal culture assessed as maximal increase in AMPA-induced membrane depolarization normalized to AMPA-evoked response by microplate reader. It is filed as cell membranes. In outline: (§1)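 Primary cultures of rat embryonic cortical neurons; depolarization evoked by 300 μM AMPA read with fluorescent membrane potential dyes on an imaging plate reader. EC2× is the modulator level doubling the AMPA response (geometric mean, 95% CI).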

The species entered for data set [2] is Rattus norvegicus. The data set can be described thus: Positive allosteric modulation of AMPA receptor in rat hippocampal slice assessed as increase in AMPA-mediated presynaptic noradrenaline release. Also on record: concentration or dose not given beside the values. It is filed as tissue-based. The settings on record: Hippocampus. In outline: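 Rat hippocampal slices, [3H]noradrenaline release evoked by (S)-AMPA 10 μM, modulator at 300 μM; release given as percent of (S)-AMPA alone taken as 100%.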

Data set [3] has as its system Primary neuron. The data set can be described thus: Potentiation of AMPA receptor in rat embryonic cortex primary neuronal culture assessed as concentration required to 2-fold increase in AMPA-induced membrane depolarization by microplate reader. It is filed as cell membranes. In outline:
as §1

The nature of data set [4]: Positive allosteric modulation of AMPA receptor in rat embryonic cortex primary neuronal culture assessed as increase in AMPA-induced membrane depolarization by microplate reader. Type of data set: cell membranes. The settings on record: primary neuron. In outline: as §1
Another data set has as its target Glutamate receptor 2 (Homo sapiens, UniProt P42262). The data set can be described thus: Binding affinity to GluA2-LBD-L483Y-N754S complex (unknown origin) by isothermal titration calorimetry. In outline:
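Direct ITC titration at 25 °C. 20 × 2 μL injections at 3 min, the first 0.4 μL. First point discarded and dilution heat subtracted before a single-site fit. Mean of three titrations.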
(In ITC the heat of successive injections is recorded.)

The species named for data set [5] is Rattus norvegicus. The data set is described as follows: Positive allosteric modulation of AMPA receptor in rat hippocampal slice assessed as amplitude of AMPA-mediated […] postsynaptic field potential in CA1 area at 10 uM. The settings on record: Hippocampus. Type of data set: tissue-based. In outline:
(§2)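 Rat hippocampal slices perfused with medium containing 1.2 mM Mg2+; field EPSPs recorded in CA1 after electrical stimulation of Schaffer collaterals. Area, amplitude and half-width normalized to the 10 min baseline as 100%, reported as percent increase, mean ± SEM (n = 3–4).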

In data set [6] the test system is Hippocampus. The data set can be described thus: Potentiation of tetanus-induced synaptic response in Wistar rat hippocampal dentate gyrus at 3 mg/kg, ip measured first 18 mins. Type of data set: functional, organism-based. Also on record: dose 3 mg/kg. In outline: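 Anesthetized Wistar rats, dosed ip at 3 or 10 mg/kg, n = 8 per group. Dentate gyrus responses evoked by perforant-path stimulation every 2 min, averaged over eight stimulations and normalized to the 60 min baseline. High-frequency tetanus given 1 h after dosing, with recording for 3 h. Potentiation duration judged per group against the 6 min pre-tetanus period.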

Data set [7] is filed under the species Rattus norvegicus. The data set is described as follows: Positive allosteric modulation of AMPA receptor in rat hippocampal slice assessed as area of AMPA-mediated […] postsynaptic field potential in CA1 area at 10 uM. It is filed as tissue-based. The settings on record: Hippocampus. In outline: as §2
Data set [8] concerns Hippocampus. The data set is described as follows: Potentiation of tetanus-induced synaptic response in Wistar rat hippocampal dentate gyrus at 3 mg/kg, ip measured during 42 mins. Type of data set: functional, organism-based. Also on record: dose 3 mg/kg.
The test system of a further data set is Mus musculus. The data set can be described thus: Increase in object recognition task in CD1 mouse at 1 mg/kg, po after 24 hrs. Also noted: dose 1 mg/kg. It is filed as functional, organism-based. In outline:
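Three-session test (habituation, familiarization, recognition) given at 24 h intervals in CD1 mice, compound given orally 1 h before each session. Durations of exploring new versus familiar objects recorded; mean + SEM, paired Student's t test versus familiar object.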

The test system of data set [9] is Hippocampus. The data set is described as follows: Potentiation of high-frequency stimulation-induced synaptic response in Wistar rat hippocampal dentate gyrus assessed as excitatory postsynaptic field potential at 10 mg/kg, ip after 3 hrs. Also on record: dose 10 mg/kg. Type of data set: functional, organism-based. In outline:
(§3)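 Anesthetized Wistar rats dosed ip; perforant-path stimulation with dentate gyrus responses. 1 h after dosing, LTP induced by tetanic high-frequency stimulation and responses followed 3 h; eight responses averaged (every 2 min), normalized to 60 min baseline. n = 8 per group; Dunnett test after two-way ANOVA versus vehicle.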

The test system of data set [10] is Hippocampus. The data set can be described thus: Potentiation of high-frequency stimulation-induced synaptic response in Wistar rat hippocampal dentate gyrus assessed as excitatory postsynaptic field potential at 3 mg/kg, ip after 3 hrs. It is filed as functional, organism-based. Also on record: dose 3 mg/kg. In outline:
as §3

A short description of data set [11]: Ratio of drug level in mouse brain to plasma at 3 mg/kg, po qd after 20 mins by LC-MS/MS analysis. Type of data set: ADME, organism-based. Also noted: dose 3 mg/kg, route oral. In outline: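 Oral dosing in NMRI mice, 20 min before decapitation; brain and plasma levels measured by LC−MS/MS (n = 3), ratio taken as [brain]/[plasma] in mL/g.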
Data set [12] is filed under the species Rattus norvegicus. The data set is described as follows: Positive allosteric modulation of AMPA receptor in rat hippocampal slice assessed as half-width of AMPA-mediated […] postsynaptic field potential in CA1 area at 3 uM. It is filed as tissue-based. The settings on record: Hippocampus. In outline:
as §2

Data set [13] is filed under the species Rattus norvegicus. The data set is described as follows: Positive allosteric modulation of AMPA receptor in rat hippocampal slice assessed as amplitude of AMPA-mediated […] postsynaptic field potential in CA1 area at 3 uM. It is filed as tissue-based. Particulars: Hippocampus. In outline:
as §2

In data set [14] the test system is Hippocampus. The data set is described as follows: Potentiation of high-frequency stimulation-induced synaptic response in Wistar rat hippocampal dentate gyrus assessed as increase in long-term potentiation at 10 mg/kg, ip after 1 hr. It is filed as functional, organism-based. Also on record: dose 10 mg/kg. In outline: as §3
The species named for data set [15] is Rattus norvegicus. The data set can be described thus: Positive allosteric modulation of AMPA receptor in rat hippocampal slice assessed as half-width of AMPA-mediated […] postsynaptic field potential in CA1 area at 10 uM. It is filed as tissue-based. The settings on record: Hippocampus. In outline:
as §2

Data set [16] is described as follows: Drug uptake in mouse brain at 3 mg/kg, po qd after 20 mins by LC-MS/MS analysis. Also noted: dose 3 mg/kg, route oral. The settings on record: read-out: Drug uptake. It is filed as ADME, organism-based. In outline:
(§4)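 NMRI mice dosed orally, killed by decapitation 20 min later; brain and blood rapidly removed and frozen, compound quantified by LC−MS/MS. Brain in ng/g, plasma in ng/mL; n = 3.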

The species entered for data set [17] is Rattus norvegicus. The data set is described as follows: Positive allosteric modulation of AMPA receptor in rat hippocampal slice assessed as area of AMPA-mediated […] postsynaptic field potential in CA1 area at 3 uM. Type of data set: tissue-based. Particulars: Hippocampus. In outline: as §2
Data set [18] in a line: Drug uptake in mouse plasma at 3 mg/kg, po qd after 20 mins by LC-MS/MS analysis. Also on record: dose 3 mg/kg, route oral. It is filed as ADME, organism-based. In outline: as §4

From ChEMBL document CHEMBL3351484, “Positive allosteric modulators of 2-amino-3-(3-hydroxy-5-methylisoxazol-4-yl)propionic acid receptors belonging to 4-cyclopropyl-3,4-dihydro-2h-1,2,4-pyridothiadiazine dioxides and diversely chloro-substituted 4-cyclopropyl-3,4-dihydro-2H-1,2,4-benzothiadiazine 1,1-dioxides” (J Med Chem, 2014) come the findings set out here.

Active and inactive are the calls of the source. The rule behind the calls is not given here. Where only a bound is given, the exact number is not on record here.

Glutamate receptor 2, sequence (P42262 whole entry, the tested form may be a part): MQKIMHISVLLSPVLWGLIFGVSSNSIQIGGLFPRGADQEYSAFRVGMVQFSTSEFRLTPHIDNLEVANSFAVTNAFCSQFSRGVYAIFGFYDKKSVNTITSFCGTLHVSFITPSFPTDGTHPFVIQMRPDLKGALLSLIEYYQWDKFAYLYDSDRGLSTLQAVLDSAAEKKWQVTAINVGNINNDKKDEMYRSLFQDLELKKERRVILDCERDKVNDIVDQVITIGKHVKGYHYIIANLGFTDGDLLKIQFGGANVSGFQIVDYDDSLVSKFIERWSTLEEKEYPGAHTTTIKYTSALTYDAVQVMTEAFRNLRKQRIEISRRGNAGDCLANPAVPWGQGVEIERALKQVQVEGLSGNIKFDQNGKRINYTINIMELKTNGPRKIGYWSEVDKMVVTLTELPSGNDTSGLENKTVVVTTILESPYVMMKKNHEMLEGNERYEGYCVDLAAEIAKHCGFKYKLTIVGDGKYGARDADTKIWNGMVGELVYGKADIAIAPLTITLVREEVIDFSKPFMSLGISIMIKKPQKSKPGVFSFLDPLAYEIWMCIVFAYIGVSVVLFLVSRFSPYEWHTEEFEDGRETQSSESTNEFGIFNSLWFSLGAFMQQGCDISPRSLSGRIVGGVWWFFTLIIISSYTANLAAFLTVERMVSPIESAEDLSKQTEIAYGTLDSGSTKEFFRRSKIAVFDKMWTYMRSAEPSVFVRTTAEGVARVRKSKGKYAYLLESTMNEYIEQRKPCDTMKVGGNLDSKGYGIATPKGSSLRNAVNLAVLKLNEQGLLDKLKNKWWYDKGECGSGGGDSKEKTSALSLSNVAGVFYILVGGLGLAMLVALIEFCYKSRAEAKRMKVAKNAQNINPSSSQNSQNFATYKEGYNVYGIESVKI

As to `O=S1(=O)NCN(C2CC2)c2cc(Cl)ccc21`, the Emax in the data set with Primary neuron [1] was more than 5. In addition, the Activity in the data set listed under Rattus norvegicus [2] was 327%; with Primary neuron [3], 5.2 µM.
Turning to `O=S1(=O)NCN(C2CC2)c2ccc(F)cc21`, in the data set on Primary neuron [1], the Emax turned out to be 15. Besides, the EC50 in data set [4] turned out to be 0.9 µM. Also, on Glutamate receptor 2, the equilibrium dissociation constant (Kd) was 0.35 µM. Besides, the Activity with Primary neuron [3] came to 0.27 µM.
Take `O=S1(=O)NCN(C2CC2)c2cccc(Cl)c21`: the Emax with Primary neuron [1] is more than 9. The Activity was found to be 352% in the data set listed under Rattus norvegicus [2] and 2 µM in the data set with Primary neuron [3].
Take `O=S1(=O)NCN(C2CC2)c2ccncc21`: in the data set on Primary neuron [1], the Emax is more than 11. The figures for the Activity in the data set listed under Rattus norvegicus [2] and in the data set on Primary neuron [3] were 330% and 4.4 µM, respectively.
On the same counts, the results for `O=S1(=O)NCN(C2CC2)c2c(Cl)cccc21` are more than 3, 196% and 27.1 µM.
With `O=S1(=O)NCN(C2CC2)c2cccnc21`, the Emax in the data set with Primary neuron [1] was determined as 10. In data set [4], the concentration giving a half-maximal response (EC50) is 1.5 µM. In addition, the Activity came out at 323% in the data set filed under Rattus norvegicus [2] and 0.35 µM in the data set on Primary neuron [3].
For `O=S1(=O)NCN(C2CC2)c2ncc(Cl)cc21`, the Emax in the data set with Primary neuron [1] was more than 7. For the same compound, the Activity in the data set listed under Rattus norvegicus [2] was 276%; with Primary neuron [3], 2.4 µM.
The like results for `O=S1(=O)NCN(C2CC2)c2ncccc21` were, in that order, more than 4, 221% and 13.9 µM.
In the case of `CCN1CNS(=O)(=O)c2cnccc21`, the Kd on Glutamate receptor 2 is 1200 µM.
`O=S1(=O)NCN(C2CC2)c2ccc(Cl)cc21`: the Activity came out at 58% in the data set listed under Rattus norvegicus [5]; 145% in the data set listed under Rattus norvegicus [7]; 9% in the data set listed under Rattus norvegicus [12]; 5.3% in the data set filed under Rattus norvegicus [13]; 113% in the data set filed under Rattus norvegicus [15]; 411% in the data set filed under Rattus norvegicus [2]. In addition, the Activity in the data set filed under Rattus norvegicus [17] came to 10%; with Primary neuron [3], 0.68 µM. In addition, the Emax in the data set on Primary neuron [1] worked out at 11. Moreover, the result with Hippocampus [6], in the data set with Hippocampus [8], in the data set with Mus musculus, with Hippocampus [9], in the data set with Hippocampus [10] and in the data set with Hippocampus [14] was Active. Besides, the partition ratio (Kp) at 20 min in data set [11] was determined as 1.12. In [4], the EC50 came out at 2.9 µM. In addition, the concentration at 20 min in [16] is 72.7 ng/g; in [18], 64.7 ng/mL.

A word on the EC50: it is the concentration needed to bring the measured effect to its halfway point. One may read the Kd as the free concentration of one partner at which half of the binding sites on the other are occupied at equilibrium, for simple one-to-one binding. Usually Kp stands for tissue or fluid exposure divided by exposure in the circulation.
